Measurements reported in ChEMBL document CHEMBL1255284, “Aspergillus section Fumigati: antifungal susceptibility patterns and sequence-based identification” (2008).
Values after ≈ are worked out from the molar mass of the structure shown.

What was measured:
Aspergillus lentulus [1] = assay: Antimicrobial activity against Aspergillus lentulus isolate CNM-CM-3599 obtained from sputum of patient after 48 hrs by broth microdilution method; type: functional; details: isolate CNM-CM-3599, 48 h
How it was run: (§1)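 CLSI M38-A broth microdilution with modifications: RPMI 1640 with L-glutamine, 2% glucose, buffered to pH 7 with 0.165 M MOPS. Inoculum of 1 × 10^5 to 5 × 10^5 CFU/ml from 3- to 5-day-old cultures. Incubated 35°C, 48 h, humid. Visual reading with a mirror. MIC is complete growth inhibition; echinocandin MEC is hyphal morphological alteration. Azoles 8 to 0.015 μg/ml; others 16 to 0.03 μg/ml.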

[2] = test system: Aspergillus fumisynnematus; assay: Antimicrobial activity against Aspergillus fumisynnematus isolate CNM-CM-4063 obtained from bronchoalveolar aspirate of patient after 48 hrs by broth microdilution method; type: functional; details: isolate CNM-CM-4063, Lung; how it was run: as §1
Aspergillus lentulus [3] = assay: Antimicrobial activity against Aspergillus lentulus isolate CNM-CM-3538 obtained from sputum of patient after 48 hrs by broth microdilution method; type: functional; details: isolate CNM-CM-3538, 48 h; how it was run: as §1
Aspergillus lentulus [4] = assay: Antimicrobial activity against Aspergillus lentulus isolate CNM-CM-4330 obtained from sputum of patient after 48 hrs by broth microdilution method; type: functional; details: isolate CNM-CM-4330, 48 h; how it was run: as §1
Aspergillus lentulus [5] = assay: Antimicrobial activity against Aspergillus lentulus isolate CNM-CM-4428 obtained from skin of patient after 48 hrs by broth microdilution method; type: functional; details: isolate CNM-CM-4428, 48 h; how it was run: as §1
Aspergillus viridinutans [6] = assay: Antimicrobial activity against Aspergillus viridinutans isolate CNM-CM-3147 obtained from oropharyngeal exudate of patient after 48 hrs by broth microdilution method; type: functional; details: isolate CNM-CM-3147, 48 h; how it was run: as §1
Aspergillus lentulus [7] = assay: Antimicrobial activity against Aspergillus lentulus isolate CNM-CM-4420 obtained from nail of patient after 48 hrs by broth microdilution method; type: functional; details: isolate CNM-CM-4420, 48 h; how it was run: as §1
Aspergillus lentulus [8] = assay: Antimicrobial activity against Aspergillus lentulus isolate CNM-CM-3537 obtained from sputum of patient after 48 hrs by broth microdilution method; type: functional; details: isolate CNM-CM-3537, 48 h; how it was run: as §1
[9] = test system: Neosartorya pseudofischeri; assay: Antimicrobial activity against Neosartorya pseudofischeri isolate CNM-CM-3769 obtained from sputum of patient after 48 hrs by broth microdilution method; type: functional; details: Aspergillus thermomutatus
How it was run: (§2)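 CLSI M38-A broth microdilution with modifications: RPMI 1640 with L-glutamine, MOPS-buffered to pH 7, plus 2% glucose. Inoculum 1 × 10^5 to 5 × 10^5 CFU/ml from 3–5-day cultures. Incubated at 35°C for 48 h, humid. Read visually with a mirror. MIC = complete growth inhibition; echinocandin MEC = altered hyphal morphology. QC strain A. fumigatus ATCC 2004305.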

Aspergillus viridinutans [10] = assay: Antimicrobial activity against Aspergillus viridinutans isolate CNM-CM-4518 obtained from nail of patient after 48 hrs by broth microdilution method; type: functional; details: isolate CNM-CM-4518, 48 h; how it was run: as §1
[11] = test system: Neosartorya pseudofischeri; assay: Antimicrobial activity against Neosartorya pseudofischeri isolate CNM-CM-3914 obtained from nail of patient after 48 hrs by broth microdilution method; type: functional; details: Aspergillus thermomutatus, isolate CNM-CM-3914, 48 h; how it was run: as §2
Aspergillus lentulus [12] = assay: Antimicrobial activity against Aspergillus lentulus isolate CNM-CM-4415 obtained from sputum of patient after 48 hrs by broth microdilution method; type: functional; details: isolate CNM-CM-4415, 48 h; how it was run: as §1
Aspergillus lentulus [13] = assay: Antimicrobial activity against Aspergillus lentulus isolate CNM-CM-1290 obtained from sputum of patient after 48 hrs by broth microdilution method; type: functional; details: isolate CNM-CM-1290, 48 h; how it was run: as §1
Aspergillus lentulus [14] = assay: Antimicrobial activity against Aspergillus lentulus isolate CNM-CM-3134 obtained from sputum of patient after 48 hrs by broth microdilution method; type: functional; details: isolate CNM-CM-3134, 48 h; how it was run: as §1
[15] = test system: Neosartorya pseudofischeri; assay: Antimicrobial activity against Neosartorya pseudofischeri isolate CNM-CM-4060 obtained from sputum of patient after 48 hrs by broth microdilution method; type: functional; details: Aspergillus thermomutatus; how it was run: as §2
[16] = test system: Aspergillus fumigatiaffinis; assay: Antimicrobial activity against Aspergillus fumigatiaffinis isolate CNM-CM-2280 obtained from sputum of patient after 48 hrs by broth microdilution method; details: isolate CNM-CM-2280, 48 h
Aspergillus lentulus [17] = assay: Antimicrobial activity against Aspergillus lentulus isolate CNM-CM-4426 obtained from sputum of patient after 48 hrs by broth microdilution method; type: functional; details: isolate CNM-CM-4426, 48 h; how it was run: as §1
Neosartorya hiratsukae [18] = assay: Antimicrobial activity against Neosartorya hiratsukae isolate CNM-CM-4328 obtained from cornea of patient after 48 hrs by broth microdilution method; type: functional; details: Aspergillus hiratsukae, isolate CNM-CM-4328, Cornea; how it was run: as §1
Neosartorya hiratsukae [19] = assay: Antimicrobial activity against Neosartorya hiratsukae isolate CNM-CM-3303 obtained from skin of patient after 48 hrs by broth microdilution method; type: functional; details: Aspergillus hiratsukae, isolate CNM-CM-3303, 48 h; how it was run: as §1
Neosartorya hiratsukae [20] = assay: Antimicrobial activity against Neosartorya hiratsukae isolate CNM-CM-3764 obtained from oropharyngeal exudate of patient after 48 hrs by broth microdilution method; type: functional; details: Aspergillus hiratsukae, isolate CNM-CM-3764, 48 h; how it was run: as §1
[21] = test system: Neosartorya pseudofischeri; assay: Antimicrobial activity against Neosartorya pseudofischeri isolate CNM-CM-2270 obtained from sputum of patient after 48 hrs by broth microdilution method; type: functional; details: Aspergillus thermomutatus, isolate CNM-CM-2270, 48 h; how it was run: as §2
Aspergillus lentulus [22] = assay: Antimicrobial activity against Aspergillus lentulus isolate CNM-CM-4387 obtained from sputum of patient after 48 hrs by broth microdilution method; type: functional; details: isolate CNM-CM-4387, 48 h; how it was run: as §1
Neosartorya hiratsukae [23] = assay: Antimicrobial activity against Neosartorya hiratsukae isolate CNM-CM-3305 obtained from skin of patient after 48 hrs by broth microdilution method; type: functional; details: Aspergillus hiratsukae, isolate CNM-CM-3305, 48 h; how it was run: as §1
Neosartorya hiratsukae [24] = assay: Antimicrobial activity against Neosartorya hiratsukae isolate CNM-CM-3740 obtained from oropharyngeal exudate of patient after 48 hrs by broth microdilution method; type: functional; details: Aspergillus hiratsukae, isolate CNM-CM-3740, 48 h; how it was run: as §1
Aspergillus lentulus [25] = assay: Antimicrobial activity against Aspergillus lentulus isolate CNM-CM-3583 obtained from sputum of patient after 48 hrs by broth microdilution method; type: functional; details: isolate CNM-CM-3583, 48 h; how it was run: as §1
Aspergillus lentulus [26] = assay: Antimicrobial activity against Aspergillus lentulus isolate CNM-CM-3364 obtained from bronchoalveolar lavage fluid of patient after 48 hrs by broth microdilution method; type: functional; details: isolate CNM-CM-3364, Lung; how it was run: as §1
Aspergillus lentulus [27] = assay: Antimicrobial activity against Aspergillus lentulus isolate CNM-CM-4370 obtained from sputum of patient after 48 hrs by broth microdilution method; type: functional; details: isolate CNM-CM-4370, 48 h; how it was run: as §1
Aspergillus fumigatus = assay: Antimicrobial activity against Aspergillus fumigatus ATCC 2004305 after 48 hrs by broth microdilution method; type: functional; details: ATCC 2004305, 48 h
[28] = test system: Aspergillus fumigatiaffinis; assay: Antimicrobial activity against Aspergillus fumigatiaffinis isolate CNM-CM-3227 obtained from bronchoalveolar lavage fluid of patient after 48 hrs by broth microdilution method; details: isolate CNM-CM-3227, Lung

C[C@@H]1[C@H](O)[C@@H](C)/C=C/C=C/C=C/C=C/C=C/C=C/C=C/[C@H](O[C@@H]2O[C@H](C)[C@@H](O)[C@H](N)[C@@H]2O)C[C@@H]2O[C@](O)(C[C@@H](O)C[C@@H](O)[C@H](O)CC[C@@H](O)C[C@@H](O)CC(=O)O[C@H]1C)C[C@H](O)[C@H]2C(=O)O [AMPHOTERICIN B]
MIC (Aspergillus lentulus [1]): 2.66 µg/mL (≈ 2.88 µM) | MIC [2]: 1 µg/mL (≈ 1.08 µM) | MIC (Aspergillus lentulus [3]): 7.25 µg/mL (≈ 7.85 µM) | MIC (Aspergillus lentulus [4]): 8 µg/mL (≈ 8.66 µM) | MIC (Aspergillus lentulus [5]): 12 µg/mL (≈ 13 µM) | MIC (Aspergillus viridinutans [6]): 0.58 µg/mL (≈ 0.628 µM) | MIC (Aspergillus lentulus [7]): 10.7 µg/mL (≈ 11.5 µM) | MIC (Aspergillus lentulus [8]): 7 µg/mL (≈ 7.58 µM) | MIC [9]: 1 µg/mL (≈ 1.08 µM) | MIC (Aspergillus viridinutans [10]): 0.37 µg/mL (≈ 0.4 µM) | MIC [11]: 0.25 µg/mL (≈ 0.271 µM) | MIC (Aspergillus lentulus [12]): 6 µg/mL (≈ 6.49 µM) | MIC (Aspergillus lentulus [13]): 4.5 µg/mL (≈ 4.87 µM) | MIC (Aspergillus lentulus [14]): 10 µg/mL (≈ 10.8 µM) | MIC [15]: 0.25 µg/mL (≈ 0.271 µM) | MIC [16]: 16 µg/mL (≈ 17.3 µM) | MIC (Aspergillus lentulus [17]): 12 µg/mL (≈ 13 µM) | MIC (Neosartorya hiratsukae [18]): 0.75 µg/mL (≈ 0.812 µM) | MIC (Neosartorya hiratsukae [19]): 0.5 µg/mL (≈ 0.541 µM) | MIC (Neosartorya hiratsukae [20]): 1 µg/mL (≈ 1.08 µM) | MIC [21]: 0.17 µg/mL (≈ 0.184 µM) | MIC (Aspergillus lentulus [22]): 6 µg/mL (≈ 6.49 µM) | MIC (Neosartorya hiratsukae [23]): 0.31 µg/mL (≈ 0.335 µM) | MIC (Neosartorya hiratsukae [24]): 0.66 µg/mL (≈ 0.714 µM) | MIC (Aspergillus lentulus [25]): 8 µg/mL (≈ 8.66 µM) | MIC (Aspergillus lentulus [26]): 8.4 µg/mL (≈ 9.09 µM) | MIC (Aspergillus lentulus [27]): 7.33 µg/mL (≈ 7.93 µM) | MIC (Aspergillus fumigatus): 0.25 µg/mL (≈ 0.271 µM) | MIC [28]: 8 µg/mL (≈ 8.66 µM)

CC[C@H](C)C[C@H](C)CCCCCCCCC(=O)N[C@H]1C[C@@H](O)[C@@H](NCCN)NC(=O)[C@@H]2[C@@H](O)CCN2C(=O)[C@H]([C@H](O)CCN)NC(=O)[C@H]([C@H](O)[C@@H](O)c2ccc(O)cc2)NC(=O)[C@@H]2C[C@@H](O)CN2C(=O)[C@H]([C@@H](C)O)NC1=O [CASPOFUNGIN]
minimal effective concentration (Aspergillus lentulus [1]; read-out: MEC): 0.26 µg/mL | minimal effective concentration ([2]; read-out: MEC): 0.5 µg/mL | minimal effective concentration (Aspergillus lentulus [3]; read-out: MEC): 0.11 µg/mL | minimal effective concentration (Aspergillus lentulus [4]; read-out: MEC): 1.2 µg/mL | minimal effective concentration (Aspergillus lentulus [5]; read-out: MEC): 0.29 µg/mL | minimal effective concentration (Aspergillus viridinutans [6]; read-out: MEC): 0.67 µg/mL | minimal effective concentration (Aspergillus lentulus [7]; read-out: MEC): 0.33 µg/mL | minimal effective concentration (Aspergillus lentulus [8]; read-out: MEC): 0.42 µg/mL | minimal effective concentration ([9]; read-out: MEC): 0.12 µg/mL | minimal effective concentration (Aspergillus viridinutans [10]; read-out: MEC): 1 µg/mL | minimal effective concentration ([11]; read-out: MEC): 1 µg/mL | minimal effective concentration (Aspergillus lentulus [12]; read-out: MEC): 0.25 µg/mL | minimal effective concentration (Aspergillus lentulus [13]; read-out: MEC): 0.28 µg/mL | minimal effective concentration (Aspergillus lentulus [14]; read-out: MEC): 0.38 µg/mL | minimal effective concentration ([15]; read-out: MEC): 0.62 µg/mL | minimal effective concentration ([16]; read-out: MEC): 1.3 µg/mL | minimal effective concentration (Aspergillus lentulus [17]; read-out: MEC): 0.22 µg/mL | minimal effective concentration (Neosartorya hiratsukae [18]; read-out: MEC): 0.03 µg/mL | minimal effective concentration (Neosartorya hiratsukae [19]; read-out: MEC): 0.34 µg/mL | minimal effective concentration (Neosartorya hiratsukae [20]; read-out: MEC): 0.26 µg/mL | minimal effective concentration ([21]; read-out: MEC): 0.51 µg/mL | minimal effective concentration (Aspergillus lentulus [22]; read-out: MEC): 0.25 µg/mL | minimal effective concentration (Neosartorya hiratsukae [23]; read-out: MEC): 0.03 µg/mL | minimal effective concentration (Neosartorya hiratsukae [24]; read-out: MEC): 0.66 µg/mL | minimal effective concentration (Aspergillus lentulus [25]; read-out: MEC): 1 µg/mL | minimal effective concentration (Aspergillus lentulus [26]; read-out: MEC): 0.18 µg/mL | minimal effective concentration (Aspergillus lentulus [27]; read-out: MEC): 0.91 µg/mL | minimal effective concentration (Aspergillus fumigatus; read-out: MEC): 0.12 µg/mL | minimal effective concentration ([28]; read-out: MEC): 0.16 µg/mL
